From ChEMBL document CHEMBL1157072 (Bioorg Med Chem, 2010)
Values after ≈ are worked out from the molar mass of the structure shown.

Key:
Staphylococcus aureus [1] = test: Antibacterial activity against Staphylococcus aureus NCTC 8325 after 16 to 20 hrs by broth microdilution method; format: functional
Method in brief: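 Broth microdilution in cation-adjusted Mueller Hinton broth. Compounds were serially diluted twofold in DMSO at 50-fold final strength (2% DMSO final). The inoculum was 1 × 10^4 cells per well. Plates were incubated at 37 °C for 16–20 h, and growth was read as absorbance at 600 nm.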

[2] = Selectivity ratio of MIC for MBX-1090-resistant Staphylococcus aureus isolate d20A1 to MIC for Staphylococcus aureus NCTC 8325; format: functional
Method in brief: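 Ratio of resistant-mutant MIC to NCTC 8325 MIC. Both MICs came from broth microdilution in cation-adjusted MHB with 2% DMSO final and 1 × 10^4 cells per well, incubated at 37 °C for 16–20 h and read at 600 nm.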

Staphylococcus aureus [3] = test: microbe, parasite or virus in culture; conditions: isolate d20A1

| Compound | MIC (Staphylococcus aureus [1]) [µg/mL] | Selectivity ratio [2] | MIC (Staphylococcus aureus [3]) [µg/mL] |
| --- | --- | --- | --- |
| NC[C@H]1O[C@H](O[C@H]2[C@H](O)[C@@H](O[C@H]3O[C@H](CO)[C@@H](O)[C@H](N)[C@H]3O)[C@H](N)C[C@@H]2N)[C@H](O)[C@@H](O)[C@@H]1O [KANAMYCIN] | 2 (≈ 4.13 µM) | 4 | 8 (≈ 16.5 µM) |
| CN[C@@H]1[C@H](O)[C@H](NC)[C@H]2O[C@@]3(O)C(=O)C[C@@H](C)O[C@H]3O[C@@H]2[C@H]1O [SPECTINOMYCIN] | 128 (≈ 385 µM) | – | 128 (≈ 385 µM) |
| COc1cc(Cc2cnc(N)nc2N)cc(OC)c1OC [TRIMETHOPRIM] | 3.12 (≈ 10.8 µM) | – | 3.12 (≈ 10.8 µM) |
| CO[C@@H]1[C@@H](OC(N)=O)[C@@H](O)[C@H](Oc2ccc3c(O)c(NC(=O)c4ccc(O)c(CC=C(C)C)c4)c(=O)oc3c2C)OC1(C)C [NOVOBIOCIN] | 0.125 (≈ 0.204 µM) | – | 0.125 (≈ 0.204 µM) |
| CCN1CCN(c2cc3c(cc2F)c(=O)c(C(=O)O)cn3C2CC2)CC1 [ENROFLOXACIN] | 0.125 (≈ 0.348 µM) | – | 0.125 (≈ 0.348 µM) |
| GENTAMICIN | 0.25 | – | – |
| Cc1onc(-c2ccccc2)c1C(=O)N[C@@H]1C(=O)N2[C@@H]1SC(C)(C)[C@@H]2C(=O)O [OXACILLIN] | 0.125 (≈ 0.311 µM) | – | 0.125 (≈ 0.311 µM) |
| CC(=O)O[C@H]1C[C@@]2(C)[C@@H](C[C@@H](O)[C@H]3[C@@]4(C)CC[C@@H](O)[C@@H](C)[C@@H]4CC[C@@]32C)/C1=C(\CCC=C(C)C)C(=O)O [FUSIDIC ACID] | 0.0625 (≈ 0.121 µM) | – | 0.0625 (≈ 0.121 µM) |
| CCn1cc(C(=O)O)c(=O)c2ccc(C)nc21 [NALIDIXIC ACID] | 100 (≈ 431 µM) | – | 50 (≈ 215 µM) |
| CN(C)[C@@H]1C(O)=C(C(N)=O)C(=O)[C@@]2(O)C(O)=C3C(=O)c4c(O)cccc4[C@@](C)(O)[C@H]3C[C@@H]12 [TETRACYCLINE] | 0.5 (≈ 1.13 µM) | – | 0.5 (≈ 1.13 µM) |
| CN[C@@H]1[C@H](O[C@H]2[C@H](O[C@H]3[C@H](O)[C@@H](O)[C@H](N=C(N)N)[C@@H](O)[C@@H]3N=C(N)N)O[C@@H](C)[C@]2(O)C=O)O[C@@H](CO)[C@H](O)[C@H]1O [STREPTOMYCIN] | 32 (≈ 55 µM) | 4 | 128 (≈ 220 µM) |
| CO[C@H]1/C=C/O[C@@]2(C)Oc3c(C)c(O)c4c(O)c(c(/C=N/N5CCN(C)CC5)c(O)c4c3C2=O)NC(=O)/C(C)=C\C=C\[C@H](C)[C@H](O)[C@@H](C)[C@@H](O)[C@@H](C)[C@H](OC(C)=O)[C@@H]1C [RIFAMPIN] | 0.0122 (≈ 0.0148 µM) | – | 0.0122 (≈ 0.0148 µM) |
